# Measurements of several laboratories.
# pIC50, pKd, pKi: −log10 of the molar value.
# Dihydroorotate dehydrogenase (quinone), mitochondrial: Dihydroorotate dehydrogenase (quinone), mitochondrial (Rattus norvegicus, UniProt Q63707)
# CYP2D6: Cytochrome P450 2D6 (CYP2D6, Homo sapiens, UniProt P10635)
Structure (SMILES),target,test,system,conditions,measurement,value
Cc1nn(CCc2ccccc2)c2ncc(C(=O)NCc3cccnc3)c(Cl)c12,"Prolyl endopeptidase (PREP, Homo sapiens, UniProt P48147)","enzyme activity, inhibitor, fluorescence",,,pIC50,4.85
C[C@@H]1CN(c2ccc(-c3cc(C(=O)NCCCNC(=O)/C=C/c4[nH]cc(C(=O)N[C@@H](CC(N)=O)c5ccc(F)c(Cl)c5)c4-c4ccc(Cl)cc4F)ccc3F)cc2NC(=O)c2c[nH]c(=O)cc2C(F)(F)F)C[C@H](C)N1C,"DDB1- and CUL4-associated factor 1 (DCAF1, Homo sapiens, UniProt Q9Y4B6)","binding, SPR",,,pKd,7.82
Cn1nc2c(=O)n(C3CC3)ncc2c1[C@](N)(c1ccc(C(F)(F)F)c(Cl)c1)C1CC1,"Dihydroorotate dehydrogenase (quinone), mitochondrial","enzyme activity, inhibitor, absorbance",,,pIC50,5.21
COc1cc(O)c2c(c1)C(=O)c1cc(C)cc(O)c1C2=O,CYP2D6,"enzyme activity, inhibitor","human, liver microsomes",pH 7.4,pKi,5.06
Nc1ccccc1NC(=O)c1ccc(CNc2ccc(NC3=C(Cl)C(=O)c4cccnc4C3=O)cc2)cc1,"Histone deacetylase 3 (HDAC3, Homo sapiens, UniProt O15379)","enzyme activity, inhibitor",,,pIC50,6.15
O=C1CCC(=O)N1Cc1cc2nccc(-c3cc(Cl)cc4c3N([C@@H]3CNC5(CCC5)C3)CCC4)c2s1,"Ubiquitin carboxyl-terminal hydrolase 7 (USP7, Homo sapiens, UniProt Q93009)","binding, SPR",,,pKd,10.00
C=C(F)C(=O)N1CCN(c2nc(OC[C@@H]3CCCN3C)nc3c2CCN(c2cccc4cccc(Cl)c24)C3)C[C@@H]1CC#N,CYP2D6,"enzyme activity, inhibitor","human, liver microsomes",,pKi,4.58
CCNC(=O)/C=C/c1cccc(Br)c1,"Sodium-dependent neutral amino acid transporter B(0)AT1 (SLC6A19, Homo sapiens, UniProt Q695T7)","transporter uptake, inhibitor, radiometric",,,pIC50,6.08
Cn1nc2c(=O)n(C3CC3)ncc2c1[C@](O)(c1cnc(C(F)(F)F)c(Cl)c1)C(F)(F)F,"Dihydroorotate dehydrogenase (quinone), mitochondrial","enzyme activity, inhibitor, absorbance",,,pIC50,< 4.52
Cc1ccc2[nH]c(=O)c(CNC3CCCCC3)cc2c1,"Alpha-1B adrenergic receptor (ADRA1B, Homo sapiens, UniProt P35368)",ligand displacement in cells,,,pKi,6.81
Cn1nc2c(=O)n(C3CC3)ccc2c1[C@](O)(c1cnc(C(F)(F)F)c(Cl)c1)C(F)(F)F,"Dihydroorotate dehydrogenase (quinone), mitochondrial","enzyme activity, inhibitor, absorbance",,,pIC50,4.80
Cc1ccc(C(=O)Nc2ccc(CN3CCN(C)CC3)c(C(F)(F)F)c2)cc1C#Cc1cnc2cccnn12,"Calmodulin-domain protein kinase 1, putative (Cryptosporidium parvum, UniProt A3FQ16)","enzyme activity, inhibitor",,,pIC50,< 6.00
